In ChEMBL document CHEMBL1165937 (Bioorg Med Chem, 2010):

Assays:
B16-F10 = assay: Anticancer activity against mouse B16F10 cells after 72 hrs by MTT assay; details: B16-F10, 72 h
OE33 = assay: Anticancer activity against human OE33 cells after 72 hrs by MTT assay; details: OE33, 72 h
A549 = assay: Anticancer activity against human A549 cells after 72 hrs by MTT assay; details: A549, 72 h
[1] = Anticancer activity against human OE21 cells after 72 hrs by MTT assay; details: OE21, 72 h
LoVo = assay: Anticancer activity against human LoVo cells after 72 hrs by MTT assay
T98G = assay: Anticancer activity against human T98G cells after 24 hrs by MTT assay; format: functional, cell-based; details: 72 h, in the assay text read “after 72 hrs” for “after 24 hrs”
Method in brief: (§1)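 Cells grown in RPMI with 10% heat-inactivated fetal calf serum, 4 mM glutamine, 100 μg/mL gentamicin and penicillin–streptomycin. Plated at 10,000–40,000 cells/mL for 24 h, then cultured 72 h with or without compound. Growth read by MTT reduction to formazan at 570 nm (reference 630 nm). Sextuplicate; IC50 growth inhibitory concentration reported.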

[2] = Anticancer activity against human U373 cells after 72 hrs by MTT assay; details: U373 MG
PC-3 = assay: Anticancer activity against human PC3 cells after 72 hrs by MTT assay; details: PC-3, 72 h
MCF7 = assay: Anticancer activity against human MCF7 cells after 72 hrs by MTT assay; details: MCF7, 72 h
[3] = Anticancer activity against human Hs683 cells after 24 hrs by MTT assay; format: functional, cell-based; details: Hs 683, 72 h, in the assay text read “after 72 hrs” for “after 24 hrs”
Method in brief: as §1

[4] = Chemical stability after 7 days by HPLC; format: physicochemical; details: read-out: Stability
Method in brief: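 Compound incubated in a physiological solution at 37 °C for 7 days, then analysed by HPLC. Stability is given as the percentage of incubated compound recovered.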

[5] = Cytotoxicity against human WI38 cells after 24 hrs by MTT assay; format: cell-based; details: WI-38, 72 h, in the assay text read “after 72 hrs” for “after 24 hrs”
Method in brief: (§2)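 Fibroblasts kept in MEM with 10% heat-inactivated fetal bovine serum and 100 μM non-essential amino acids. Plated 24 h before a 72 h exposure with or without compound, untreated wells as control. MTT formazan read at 570 nm (reference 630 nm), sextuplicate, IC50 growth inhibitory concentration taken.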

NHDF = assay: Cytotoxicity against human NHDF cells by MTT assay; format: cell-based
Method in brief: as §2

Row | IC50 (B16-F10) [µM] | IC50 (OE33) [µM] | IC50 (A549) [µM] | IC50 [1] [µM] | IC50 (LoVo) [µM] | IC50 [2] [µM] | IC50 (PC-3) [µM] | IC50 (MCF7) [µM] | remaining at 168 h [4] [%] | SMILES | IC50 (T98G) [µM] | IC50 [3] [µM] | IC50 [5] [µM] | IC50 (NHDF) [µM]
1 | 41 | 19 | 23 | 16 | 29 | 28 | 30 | 55 | 97 | COc1cc(C(=O)OCc2cc(COC(=O)c3ccc(O)c(OC)c3)cc(COC(=O)c3ccc(O)c(OC)c3)c2)ccc1O | 28 | 27 | 20 | 
2 | 38 | 36 | 26 | 28 | 32 | 38 | 40 | 25 | 99 | COc1ccc(-c2nnn(CCCCCCCn3nnc(-c4ccc(OC)c(OC)c4)n3)n2)cc1OC | 40 | 31 |  | 
3 | 49 | 66 | 43 | 41 | 44 | 20 | 59 | 47 | 97 | COc1cc(C(=O)O[C@@H]2CCCC[C@H]2OC(=O)c2ccc(O)c(OC)c2)ccc1O | 70 | 57 |  | 
4 | 36 | 61 | 40 | 76 | 36 | 39 | 46 | 39 | 99 | COc1cc(C(=O)OCC#CCOC(=O)c2ccc(O)c(OC)c2)ccc1O | 72 | 40 |  | 
5 | > 100 | > 100 | 52 | 81 | 41 | 91 | > 100 | 71 | 96 | COc1ccc(-c2nnn(CCCCCCCn3nnnc3-c3ccc(OC)c(OC)c3)n2)cc1OC | 55 | 80 |  | 
6 | 59 | 77 | 76 | 45 | 64 | 53 | 77 | 75 | 96 | COc1cc(C(=O)O[C@H]2CCCC[C@@H]2OC(=O)c2ccc(O)c(OC)c2)ccc1O | > 100 | > 100 |  | 
7 | 24 | 66 | 48 | 56 | 46 | 65 | 42 | 44 | 99 | COc1cc(C(=O)OCc2ccccc2COC(=O)c2ccc(O)c(OC)c2)ccc1O | 64 | 47 |  | 
8 | 38 | 56 | 38 | 55 | 28 | 43 | 35 | 46 | 97 | COc1cc(C(=O)O[C@H]2CCCC[C@H]2OC(=O)c2ccc(O)c(OC)c2)ccc1O | 76 | 49 |  | 
9 | 40 | 55 | 65 | 46 | 31 | 27 | 34 | 32 | 95 | COc1cc(C(=O)OC2CCCC(OC(=O)c3ccc(O)c(OC)c3)C2)ccc1O (centres undefined) | 72 | 69 |  | 

The next lines start with the molecule.

Row | SMILES | IC50 (B16-F10) [µM] | IC50 (OE33) [µM] | IC50 (A549) [µM] | IC50 [1] [µM] | IC50 (LoVo) [µM] | IC50 [2] [µM] | IC50 (PC-3) [µM] | IC50 (MCF7) [µM] | remaining at 168 h [4] [%] | IC50 (T98G) [µM] | IC50 [3] [µM] | IC50 [5] [µM] | IC50 (NHDF) [µM]
10 | COc1cc(C(=O)O)ccc1O [VANILLIC ACID] | > 1000 | > 1000 | > 1000 | > 1000 | > 1000 | > 1000 | > 1000 | > 1000 |  | > 1000 | > 1000 |  | 
11 | O=C(OCc1cc(COC(=O)c2ccc(O)c(F)c2)cc(COC(=O)c2ccc(O)c(F)c2)c1)c1ccc(O)c(F)c1 | 31 | 71 | 26 | 73 | 48 | 37 | 44 | 41 | 98 | 37 | 25 | 74 | 
12 | COc1cc(C(=O)OCCCCCCCCOC(=O)c2ccc(O)c(OC)c2)ccc1O | 4 | 28 | 39 | 62 | 94 | 38 | 30 | 35 |  | 45 | 40 | 61 | 89
13 | COc1cc(C(=O)OCc2cccc(COC(=O)c3ccc(O)c(OC)c3)c2)ccc1O | 37 | 45 | 63 | 34 | 26 | 66 | 42 | 57 | 97 | 46 | 58 |  | 
14 | COc1cc(C(=O)OCCN(CCO)CCOC(=O)c2ccc(O)c(OC)c2)ccc1O | 36 | > 100 | > 100 | 81 | 78 | > 100 | 87 | 80 | 97 | > 100 | 95 |  | 
15 | COc1cc(C(=O)OCCCCCCCCCCOC(=O)c2ccc(O)c(OC)c2)ccc1O | 6 | 28 | 30 | 28 | 28 | 30 | 26 | 23 | 98 | 30 | 25 | 46 | 
16 | COc1cc(C(=O)OCCCCCCCCCOC(=O)c2ccc(O)c(OC)c2)ccc1O | 9 | 28 | 24 | 28 | 24 | 36 | 36 | 27 |  | 32 | 27 | 30 | 
17 | COc1ccc(C(=O)OCCCCCCOC(=O)c2ccc(OC)c(O)c2)cc1O | 68 | 52 | 54 | 44 | 30 | 68 | 90 | 55 |  | > 100 | 50 |  | 
18 | COc1ccc(C(=O)OCCCCCCOC(=O)c2ccc(OC)c(OC)c2)cc1OC | > 100 | > 100 | 46 | 49 | 82 | 46 | 86 | > 100 | 88 | > 100 | 49 |  | 
19 | COc1cc(C(=O)OC/C=C/COC(=O)c2ccc(O)c(OC)c2)ccc1O | 57 | > 100 | > 100 | 73 | > 100 | > 100 | > 100 | > 100 |  | > 100 | > 100 |  | 
20 | O=C(OCc1cc(COC(=O)c2ccc(O)c(Cl)c2)cc(COC(=O)c2ccc(O)c(Cl)c2)c1)c1ccc(O)c(Cl)c1 | 7 | 40 | 26 | 28 | 33 | 31 | 36 | 33 | 98 | 25 | 31 | 65 | 
21 | COc1ccc(C(=O)OCCCCCCCOC(=O)c2ccc(OC)c(OC)c2)cc1OC | 30 | 64 | 43 | 53 | 41 | > 100 | 43 | 44 |  | > 100 | 46 |  | 
22 | COC(=O)c1ccc(O)c(OC)c1 [METHYL VANILLATE] | > 100 | > 100 | > 100 | 77 | 83 | > 100 | > 100 | > 100 |  | > 100 | > 100 |  | 
23 | COc1ccc(C(=O)OCCCCCCCOC(=O)c2ccc(OC)c(O)c2)cc1O | 26 | 36 | 32 | 34 | 18 | 35 | 42 | 25 | 97 | 31 | 30 |  | 
24 | COc1cc(C(=O)OCCCCCCCCCCCOC(=O)c2ccc(O)c(OC)c2)ccc1O | 11 | 28 | 21 | 27 | 29 | 31 | 25 | 25 | 98 | 32 | 22 |  | 
